Laboratory results: article PMC11964553 (Materials Today Bio, 2025)

What was measured:
[1] = Plasma pharmacokinetics in orthotopic 4T1 tumor-bearing mice; type: in vivo, BALB/c mice
[2] = Tissue quantification of Om and As in tumor; type: in vivo, BALB/c mice
Outline: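 Orthotopic 4T1-luc tumor-bearing female BALB/c mice were dosed i.v. with free drug combination or co-loaded liposome. Tumor and organs were collected at 1, 2, 4, 6, 8, 10, 12 and 24 h, weighed, and homogenized in cold methanol at 4 °C, then spun at 12,000 rpm for 10 min at 4 °C. The pellet was re-extracted with cold chloroform and the supernatants pooled. Parameters came from a non-compartmental model; n = 6.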

[3] = cited from earlier work

Compound	Cmax of As in plasma ([1]; i.v. 2.0 mg/kg Om and 1.5 mg/kg As, 4T1 tumor-bearing mice, n = 6) [ng/mL]	MRT of As in plasma ([1]; i.v., n = 6) [h]	Tmax of As in plasma ([1]; i.v., n = 6) [h]	t1/2 of As in plasma ([1]; i.v., n = 6) [h]	AUC of As in plasma ([1]; time 0–24 h, i.v., n = 6) [ng·h/mL]	Cmax of As in tumor ([2]; i.v., n = 6) [ng/mL]	MRT of As in tumor ([2]; i.v., n = 6) [h]	AUC of As in tumor ([2]; time 0–24 h, i.v., n = 6) [ng·h/mL]	Solubility [3]	AUC ([1]; BALB/c, mouse, iv, 2 mg/kg) [ng·h/mL]	Cmax ([1]; BALB/c, mouse, iv, 2 mg/kg) [ng/mL]	MRT ([1]; BALB/c, mouse, iv, 2 mg/kg) [h]	Tmax ([1]; BALB/c, mouse, iv, 2 mg/kg) [h]	half-life ([1]; BALB/c, mouse, iv, 2 mg/kg) [h]	AUC ([2]; BALB/c, mouse, iv, 2 mg/kg) [ng·h/mL]	Cmax ([2]; BALB/c, mouse, iv, 2 mg/kg) [ng/mL]	MRT ([2]; BALB/c, mouse, iv, 2 mg/kg) [h]	log partition coefficient (log P) [3]
CC(C)(O)[C@@H]1CC[C@](C)([C@H]2[C@@H](O)C[C@@]3(C)[C@@H]4C[C@H](O[C@@H]5O[C@H](CO)[C@@H](O)[C@H](O)[C@H]5O)[C@H]5C(C)(C)[C@@H](O[C@@H]6OC[C@@H](O)[C@H](O)[C@H]6O)CC[C@@]56C[C@@]46CC[C@]23C)O1 [Free As, Astragaloside IV]	52.22 ± 9.04	1.73 ± 0.50	0.17 ± 0.01	1.73 ± 1.03	38.77 ± 12.39	0.64 ± 0.26	5.36 ± 2.05	6.04 ± 2.43	poor solubility									
O=C1CCC[C@@H]2[C@H]3CCC[N+]4([O-])CCC[C@@H](CN12)[C@@H]34 (stereo partly drawn) [Free Om, oxymatrine]										1.01 ± 0.25	1.75 ± 0.31	2.12 ± 1.19	0.17 ± 0.01	5.66 ± 2.12	6.09 ± 3.96	0.92 ± 0.43	6.95 ± 2.83	low
